High-throughput results deposited in PubChem BioAssay by several laboratories.
In the library only some 2.3% were active in any assay of this set; here they are far more common.
CSN deneddyl inh – inhibitors of CSN-mediated cullin deneddylation, primary screen, biochemical, fluorescence polarization, uHTS; COP9 signalosome complex subunit 5 (Homo sapiens), Q92905; Purified CSN, SCF-Nedd8-OG deneddylation; inhibition, % at 12.5 µM; 360,000 tested, 0.38% active;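 active = pattern-corrected inhibition above about 35%, with an unprinted fluorescence ratio check between 0.5 and 1.5, limit read from the data, passing the limit was not always enough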
Target sequence (Q92905 whole entry, looked up, one chain of several): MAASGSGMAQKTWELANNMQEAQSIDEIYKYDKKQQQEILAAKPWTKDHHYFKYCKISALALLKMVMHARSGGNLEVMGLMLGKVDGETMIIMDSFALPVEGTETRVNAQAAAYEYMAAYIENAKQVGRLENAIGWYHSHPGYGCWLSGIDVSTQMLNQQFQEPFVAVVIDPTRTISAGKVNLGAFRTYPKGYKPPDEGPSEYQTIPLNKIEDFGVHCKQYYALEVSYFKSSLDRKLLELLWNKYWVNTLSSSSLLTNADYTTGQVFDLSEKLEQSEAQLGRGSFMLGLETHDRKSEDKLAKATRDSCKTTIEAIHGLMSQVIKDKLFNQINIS
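Assay system: purified human Csn5 enzyme expressed in HEK293T cells; Input: 0.24 nM Csn5 enzyme, final concentration; Reagent: 10 nM SCFSkp2-Nedd8OG; Compound dosing: 12.5 µM single point; Times: reaction 90 min, room temperature; Technique: fluorescence polarization readout.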
TPT1 inhibitor – Candida albicans TPT1 enzyme inhibitors, primary screen, biochemical, fluorescence polarization; tRNA 2'-phosphotransferase TPT1 (Candida albicans SC5314); recombinant caTPT1, FP RNA substrate dephosphorylation; inhibition, % at 5 µM; 300,000 tested, 0.81% active;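 active = inhibition above the mean of all tested compounds plus 3 SD, set per screening campaign, cut at about 24% in these data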
HNF4A DNA FP – change in binding of human HNF4A to DNA, primary screen, biochemical, fluorescence polarization, FITC-DNA; activity change, % at 10 µM; 1 h; Hepatocyte nuclear factor 4-alpha (Homo sapiens), P41235; 360,000 tested, 0.3% active; in the data active = activity change above about 30%, passing the limit was not always enough
Rpn11 inh – Rpn11 (PSMD14) deubiquitinase inhibitors, primary screen, biochemical, fluorescence polarization, uHTS. 26S proteasome non-ATPase regulatory subunit 14 (Homo sapiens), O00487. human 26S proteasome, Ub4-pepOG fluorescence polarization; 20S core pre-blocked with epoxomicin. inhibition, % at 20 µM. 360,000 tested, 0.59% active;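 active = inhibition at 20 µM, scaled to each plate's controls, above about 33%, limit read from the data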
Target sequence (O00487 whole entry, looked up): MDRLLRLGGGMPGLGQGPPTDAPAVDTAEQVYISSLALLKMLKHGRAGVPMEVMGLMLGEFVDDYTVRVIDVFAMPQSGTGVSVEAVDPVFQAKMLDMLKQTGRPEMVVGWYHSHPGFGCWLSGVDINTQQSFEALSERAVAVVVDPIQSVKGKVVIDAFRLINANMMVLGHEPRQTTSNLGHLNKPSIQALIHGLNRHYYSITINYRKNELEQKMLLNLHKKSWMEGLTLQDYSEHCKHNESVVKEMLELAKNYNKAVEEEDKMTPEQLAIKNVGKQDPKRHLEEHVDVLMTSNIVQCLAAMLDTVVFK
Myeloid diff MLP – induction of myeloid progenitor differentiation, primary screen, cell-based, flow cytometry, MLPCN library. calls only at 10 µM. ER-HoxA9 myeloid progenitors, lysozyme-GFP differentiation. 360,000 tested, 1% active. AID 624256, 2012;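 active = normalized GFP-positive differentiation at or above the plate's own cutoff, the solvent-only control mean plus 3 SD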;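 note: cells exposed to compound for four days before flow analysis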
Large screens that a line does not name were inactive; ! = repeats disagree.

CCOC(=O)N1CCN(S(=O)(=O)N2CCCC(C(=O)NCc3cc(OC)ccc3OC)C2)CC1 (stereo unspecified)	none (no result: TPT1 inhibitor)
COc1ccc(C(=Cc2ccccc2[N+](=O)[O-])C(=O)O)cc1	none (no result: TPT1 inhibitor)
COc1ccc(C(=O)/C=C/Nc2ccc([N+](=O)[O-])cc2C)cc1OC	CSN deneddyl inh 46, HNF4A DNA FP 37
O=C1NC(c2ccc(Cl)c([N+](=O)[O-])c2)Nc2ccccc21 (stereo unspecified)	none
O=C(c1ccccc1)C1C(c2ccccc2)C1[N+](=O)[O-] (stereo unspecified)	none
CC(C)(C)OC(=O)[C@H](CCCCN)NC(=O)c1[nH]cnc1C(=O)N[C@@H](Cc1ccccc1)C(=O)OCc1ccccc1	Myeloid diff MLP active (no result: TPT1 inhibitor)
COc1ccccc1-n1c(C)cc(C=O)c1C	none
CCOC(=O)N1CCN(S(=O)(=O)N2CCCC(C(=O)NCc3cccc(OC)c3)C2)CC1 (stereo unspecified)	Myeloid diff MLP active
COC(=O)/C=C/c1ccc2c(c1)OCO2	none
Cc1ccc2cc3c(N)c(C(=O)N4CC(=O)Nc5ccccc54)sc3nc2c1	TPT1 inhibitor 34 (no result: CSN deneddyl inh, HNF4A DNA FP, Rpn11 inh, Myeloid diff MLP)
COc1cc(-c2ccc3oc(-c4ccsc4)cc(=O)c3c2)cc(OC)c1OC	none (no result: TPT1 inhibitor)
COc1ccccc1CCNC(=O)Cn1ccc2cc(S(=O)(=O)N3CCC(C)CC3)ccc21	Myeloid diff MLP active
COC(=O)Cc1ccc(NC(=S)NC2CC2)cc1	Myeloid diff MLP active
COc1ccc(OC)c(-c2cc(C(=O)Nc3c(C)nn(Cc4ccccc4C)c3C)no2)c1	Myeloid diff MLP active
Cc1ccc(S(=O)(=O)N2C[C@H]3[C@H]4C(=O)N(C5CCCCC5)C(=O)[C@H]4CC(=O)[C@H]3[C@@H]2c2ccccc2Cl)cc1	CSN deneddyl inh 36 (no result: TPT1 inhibitor)
Cn1c(/C=C/c2ccc([N+](=O)[O-])o2)nc2ccccc2c1=O	HNF4A DNA FP 59.5 (not shown: Rpn11 inh, Myeloid diff MLP)
Cc1ccc(C(=O)CSc2nc3cccnc3n2C)cc1	Myeloid diff MLP active
CSC1=NC(C)(C)C=C(/C=C/c2ccc(Cl)cc2Cl)N1	Myeloid diff MLP active
COc1ccc(CNC(=O)CSc2nnc3nc(C)cc(C)n23)cc1OC	Myeloid diff MLP active
Cc1cccc2cc(/C=C3\N=C(c4ccccc4)OC3=O)c(N3CCOCC3)nc12	Rpn11 inh 40.2
COC(=O)c1cc(OC)c(OC)cc1NC(=O)c1c(-c2ccccc2)noc1C	Myeloid diff MLP active
CC(C)CN(C(=O)CN1CCc2ccccc21)c1c(N)n(CC(C)C)c(=O)[nH]c1=O	HNF4A DNA FP 32.2 (not shown: Rpn11 inh)
Cc1cc(/C=c2/sc3nc4ccccc4n3c2=O)c(C)n1-c1ccccn1	none
CCCCCCCCCCCCCCCCn1cc[n+](C)c1	Rpn11 inh 97.2 (no result: Myeloid diff MLP)
N#C/C(=N\Nc1ccc(S(=O)(=O)N2CCOCC2)cc1)C(N)=S	Myeloid diff MLP active
COc1ccc2cc(/C(C)=N/NC(=S)Nc3cc(S(=O)(=O)N4CCOCC4)ccc3N3CCOCC3)ccc2c1	none (no result: CSN deneddyl inh, HNF4A DNA FP, Rpn11 inh, Myeloid diff MLP)
Cc1nc(CS(=O)c2ccc(Cl)cc2)cc(NCc2ccc(Cl)cc2Cl)n1 (stereo unspecified)	CSN deneddyl inh 52
N#CC(C#N)=C1NC2(CCCCC2)Cc2ccccc21	none
c1ccc(-c2cn(-c3ccccc3)c3[n+]2CCS3)cc1	Myeloid diff MLP active
Nc1cc2c3c(cccc3c1)C(=O)N(CCN1CCCC1)C2=O	Myeloid diff MLP active
CCc1nc2ccc(C(=O)NCc3ccccc3OC)cn2c1N(CC)CCOC	none (no result: TPT1 inhibitor)
O=C(NC12CC3CC(CC(C3)C1)C2)c1ccc(N2CCNCC2)c([N+](=O)[O-])c1	Myeloid diff MLP active
O=c1[nH][nH]c2c1C(c1ccc(Cl)c(Cl)c1)OC(CCc1ccccc1)C2 (stereo unspecified)	none (no result: TPT1 inhibitor, Rpn11 inh)
C=CCOc1cccc(C2C(C(=O)c3ccc(C)o3)=C(O)C(=O)N2c2nccs2)c1 (stereo unspecified)	Myeloid diff MLP active
CC(C)C[C@H]1CNC(=S)N1C[C@H]1CCCN1C[C@H](CC(C)C)N1C[C@H](Cc2ccccc2)N(CCc2ccccc2)C1=S	CSN deneddyl inh 110, Myeloid diff MLP inconclusive (no result: TPT1 inhibitor)
COc1ccc(-c2csc(-n3ncc(-c4ccccn4)c3N)n2)cc1	HNF4A DNA FP 27.7
CCCCCCCC(=O)NNC(=O)c1c(O)c2ccccc2n(CC)c1=O	Myeloid diff MLP active
Cc1ccc(CN2C(=O)N/C(=C\c3ccc(-c4ccc(C(=O)O)cc4C)o3)C2=O)cc1	none
CN(C)c1ccc([C@@H]2[C@@H]([N+](=O)[O-])[C@H]3C=Cc4ccccc4N3[C@H]2C(=O)c2ccc(Cl)cc2)cc1	TPT1 inhibitor 82, Rpn11 inh 69
Cc1cccc(NC(=O)COc2cccc3c2CCN(Cc2ccccc2)C3=O)c1C	Myeloid diff MLP active
O=C(NCc1cccnc1)C12CC3CC(CC(Cl)(C3)C1)C2	none
O=C(Cn1c(=O)n(Cc2ccco2)c(=O)c2c3c(sc21)CCCCC3)c1ccccc1	CSN deneddyl inh 38
Nc1sc(Cc2ccccc2)cc1C(=O)c1c(-c2ccccc2)[nH]c2ccccc12	Myeloid diff MLP inconclusive (no result: TPT1 inhibitor, Rpn11 inh)
CSCCC(C(=O)Nc1c(C)cccc1C)n1c(-c2cc(C)cs2)nc2ccccc21 (stereo unspecified)	none (no result: TPT1 inhibitor, Rpn11 inh)
COc1ccc(-c2sc3ccc(OC)cc3c2C#Cc2cncn2C)cc1	Myeloid diff MLP active (no result: TPT1 inhibitor)
NC(=O)C1CCN(C(=O)C2CC(=O)N(Cc3ccccc3)C2)CC1 (stereo unspecified)	none (no result: TPT1 inhibitor)
CCOc1cc(C(=O)OC(C(=O)NC(=O)NC)c2ccccc2)ccc1OCC(=O)N1CCOCC1 (stereo unspecified)	none (no result: TPT1 inhibitor)
Cc1nc(NC(=O)C(C)(C)C)sc1C(=O)Cn1cc(-c2ccc(C(C)(C)C)cc2)nn1	none (no result: TPT1 inhibitor, Rpn11 inh)
Cc1ccccc1C(=O)NCC(=O)OCC(=O)NNC(=O)c1ccccc1F	none (no result: TPT1 inhibitor)
C#CCOCCOCCOCCNc1nc(N2CCN(C(=O)CCCCCCCCCCNC(=O)Cn3cc(CCCCCN)nn3)CC2)nc(N2CCN(C(=O)CCCCCCCCCCNC(=O)[C@H]([C@@H](C)CC)n3cc(CCCCCN)nn3)CC2)n1	CSN deneddyl inh 63.6, HNF4A DNA FP 52.4
CCN(C(=O)CN1CCCCC1)c1c(N)n(Cc2ccccc2)c(=O)[nH]c1=O	none (no result: TPT1 inhibitor)
CCOc1ccccc1N1CC(C(=O)N(Cc2nnc(-c3ccccc3Cl)o2)C2CC2)CC1=O (stereo unspecified)	none
CCC(C(=O)NC1CCCC1)N(Cc1cccs1)C(=O)Cn1nnc(-c2ccc(OC)c(OC)c2)n1 (stereo unspecified)	none
Cc1ccc(C(=O)/C=C/c2ccccc2)o1	none
CC(=O)Nc1cccc(-c2ccnc3c2CC(C)(C(=O)NCc2ccc(F)c(F)c2)O3)c1 (stereo unspecified)	Myeloid diff MLP active (no result: TPT1 inhibitor)
Cc1cccc(C(=O)OCN2C(=O)c3ccccc3C2=O)c1[N+](=O)[O-]	none
CCOc1cc(-c2cc(-c3ccccc3)nc(N)c2C#N)ccc1O	HNF4A DNA FP 28.4
CCC(=O)NC(c1ccco1)c1cc(Cl)c2ccccc2c1O (stereo unspecified)	none (no result: TPT1 inhibitor)
Cc1cc(C(=O)Nc2cccc(O)c2)c(C)o1	HNF4A DNA FP 59.8
C[C@@]12CC(=O)NC1N(C(=O)c1cccc(C(F)(F)F)c1)C(c1ccccc1OC(=O)c1cccc(C(F)(F)F)c1)C2 (stereo partly specified)	none
CCN1C(=O)[C@@H]2[C@@H]3CN(S(=O)(=O)c4ccc(C)cc4)[C@@H](c4cccc5ccccc45)[C@@H]3C(=O)C[C@@H]2C1=O	none (no result: TPT1 inhibitor)
NC(=S)N/N=C/c1coc2cc(Br)ccc2c1=O	Rpn11 inh 41.5
C/C(=N\n1cnnc1)c1ccccc1	none
COc1ccccc1C1CC(c2cccc(NS(C)(=O)=O)c2)=NN1S(=O)(=O)c1ccccc1 (stereo unspecified)	HNF4A DNA FP 81
Nc1c(-c2ccccn2)cnn1-c1nc(-c2ccc(F)cc2)cs1	none
COc1ccc(S(=O)(=O)N2CN3CCN(C3)C2)cc1OC	none
Nc1ccc2sc(N)nc2c1	Myeloid diff MLP active (no result: TPT1 inhibitor)
CCOC(=O)C1CCN(C(=O)COc2ccc(Cl)cc2C)CC1	none
O=C(Cn1sc2ccccc2c1=O)Nc1ccccc1	Myeloid diff MLP active (no result: TPT1 inhibitor)
